# Bioassay records deposited in PubChem BioAssay by several laboratories.
# In the library only some 12% were active in any assay of this set; here they are far more common.
# RAM inhibit = inhibitors of the yeast RAM network, primary screen, dse1pr::URA3 reporter, 5-FOA selection; S. cerevisiae dse1pr::URA3 reporter, 5-FOA growth OD615, 2 d; analog-sensitive cbk1-as2 kinase mutant strain; inhibition, % at 50 µM; actives 1.8% (n = 190,000);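 active = inhibition above a set limit, 3 SD over mean compound inhibition, cut at about 8.4% in these data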;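 note: 0% = DMSO-only wells with no growth and 100% = 10 µM 1-NA-PP1 full growth; inhibition rescues growth on 5-FOA so higher OD means more RAM inhibition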
# WT yeast gro inh = growth inhibition of WT strain, primary screen, mitochondrial fusion inhibitor project, WT and mutant strains, chemical genetic | mitochondrial fusion phenotypic screen | inhibition, % at 10 µM | actives 2.1% (n = 190,000); in the data active = inhibition above about 58%; tested in S. cerevisiae
# L major viab = Leishmania major promastigote growth inhibition, primary screen; inhibition, % at 10 µM; Leishmania major promastigotes, resazurin fluorescence viability; actives 9% (n = 200,000); AID 1063, 2008; in the data active = inhibition above about 50%;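 note: promastigotes grown with compound for 44 hours at 28 °C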
# ABCB1 inh = ABCB1 efflux pump inhibitors, primary screen, cell-based, multiplex, flow cytometry, ABCG2 counter-screen; actives 0.067% (n = 190,000); inhibition, % at 6.6 µM; ATP-dependent translocase ABCB1 (Homo sapiens), P08183; CCRF-Adr cells, JC-1 efflux; in the data active = inhibition above about 40%;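 note: 0% = vehicle and 100% = reference inhibitor; higher value means more JC-1 retained so stronger ABCB1 efflux block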
# Target sequence (P08183 whole entry, looked up): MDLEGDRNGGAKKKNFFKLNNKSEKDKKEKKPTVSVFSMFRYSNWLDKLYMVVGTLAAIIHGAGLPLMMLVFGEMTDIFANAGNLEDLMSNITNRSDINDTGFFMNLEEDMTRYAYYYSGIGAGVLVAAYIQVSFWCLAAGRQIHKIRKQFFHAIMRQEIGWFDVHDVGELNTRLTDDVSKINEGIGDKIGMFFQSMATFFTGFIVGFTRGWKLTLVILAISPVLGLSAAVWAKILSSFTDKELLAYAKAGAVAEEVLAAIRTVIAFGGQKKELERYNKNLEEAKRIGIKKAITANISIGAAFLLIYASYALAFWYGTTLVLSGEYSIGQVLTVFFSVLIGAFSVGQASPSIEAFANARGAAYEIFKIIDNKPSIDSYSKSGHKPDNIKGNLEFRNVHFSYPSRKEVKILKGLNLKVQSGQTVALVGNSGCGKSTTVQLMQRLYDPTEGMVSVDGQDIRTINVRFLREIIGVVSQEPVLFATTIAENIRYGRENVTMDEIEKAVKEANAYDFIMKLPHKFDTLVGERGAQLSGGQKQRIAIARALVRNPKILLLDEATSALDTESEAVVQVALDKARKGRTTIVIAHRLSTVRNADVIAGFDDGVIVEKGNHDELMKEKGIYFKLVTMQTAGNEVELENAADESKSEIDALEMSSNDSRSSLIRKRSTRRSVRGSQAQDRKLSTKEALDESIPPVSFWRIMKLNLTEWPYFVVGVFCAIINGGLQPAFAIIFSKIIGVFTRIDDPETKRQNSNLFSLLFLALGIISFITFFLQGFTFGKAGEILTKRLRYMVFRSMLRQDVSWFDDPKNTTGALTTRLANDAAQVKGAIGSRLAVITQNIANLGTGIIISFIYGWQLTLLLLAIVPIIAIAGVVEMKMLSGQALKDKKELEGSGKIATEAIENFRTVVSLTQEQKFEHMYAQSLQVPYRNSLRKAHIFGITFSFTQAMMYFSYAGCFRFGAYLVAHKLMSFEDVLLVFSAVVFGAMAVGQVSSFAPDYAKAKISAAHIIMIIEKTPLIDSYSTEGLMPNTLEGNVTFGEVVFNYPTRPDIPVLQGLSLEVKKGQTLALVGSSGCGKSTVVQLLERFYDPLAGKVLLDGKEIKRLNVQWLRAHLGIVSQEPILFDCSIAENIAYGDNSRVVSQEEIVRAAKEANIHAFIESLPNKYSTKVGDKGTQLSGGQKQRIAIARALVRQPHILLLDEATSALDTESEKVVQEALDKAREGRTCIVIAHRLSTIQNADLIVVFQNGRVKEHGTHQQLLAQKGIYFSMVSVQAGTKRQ
# ABCG2 inh = ABCG2 efflux pump inhibitors, primary screen, multiplex with ABCB1, IgMXP3 cells, flow cytometry | JC-1 efflux | inhibition, % at 6.6 µM | AID 1325, 2008 | actives 0.1% (n = 190,000) | Broad substrate specificity ATP-binding cassette transporter ABCG2 (Homo sapiens), Q9UNQ0;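 active = inhibition above 80%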;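 note: 0% = DMSO and 100% = nicardipine control wells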
#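 Times: 10 min at 25 °C | Test system: Two drug-resistant human cell lines, ABCG2 and ABCB1 | Quantity: 3 million cells/mL final, two lines in 1:1 ratio | Signal: Flow cytometry, 530 nm JC-1 signal | Dosing: Compound at 6.6 µM | Controls: Nicardipine and DMSO wells | Reagent: JC-1 as fluorescent efflux pump substrate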
# Starred values were filed as active, the others as inactive; x = not tested or not shown.
SMILES,RAM inhibit,WT yeast gro inh,L major viab,ABCB1 inh,ABCG2 inh
Cc1ccc2nc(-c3ccc(NS(=O)(=O)c4ccc(F)cc4)cc3)sc2c1,4.3,95.0,64.7*,-0.9,-5.6
COc1cc(CNc2ccccc2Oc2cc(=O)n(C)c(=O)n2C)cc(OC)c1OC,-0.7,-0.8,11.7,0.0,0.0
N=c1c(-c2nc3ccccc3[nH]2)cc(C(=O)c2cccs2)nn1-c1ccccc1,3.6,-8.7,99.9*,0.9,3.4
O=C(N/N=C/c1c(O)ccc2ccccc12)c1cccc(C(F)(F)F)c1,2.3,6.5,97.4*,2.4,22.7
O=C1CCC(C(=O)OCC(=O)N2N=C3/C(=C/c4ccccc4)CCCC3C2c2ccccc2)N1 (centres undefined),-0.3,14.2,9.0,2.1,11.2
N=c1n(CC(=O)c2cccc([N+](=O)[O-])c2)c2ccccc2n1Cc1ccccc1,1.8,19.9,62.6*,0.6,8.6
CCOC(=O)c1cnc2ccc(OC)cc2c1NCc1ccccc1,-1.3,53.9,68.6*,4.0,33.9
CCOC(=O)c1cc(-c2ccc3c(c2)OCCO3)nc2c1c(C)nn2CCC#N,9.0*,5.5,24.0,4.6,36.6
CCN1CCN(c2cc(C)c3cc(NC(=O)c4ccc(Br)o4)ccc3n2)CC1,-0.9,-2.1,99.6*,2.1,3.8
Cc1cc(C)n2nc(SCc3nnc(SCCCCl)o3)nc2n1,-0.7,-19.4,0.4,0.5,1.6
O=C(N/N=C/c1cc([N+](=O)[O-])ccc1O)C1C2CCCCC21 (centres undefined),1.6,-18.3,92.2*,0.0,1.3
O=C(CN1CCCCCC1)Nc1ccc(Oc2ccccc2)cc1,3.4,15.2,62.2*,0.1,0.2
Cc1cc(C)c2oc(-c3ccc(C)c(NC(=S)NC(=O)c4cccs4)c3)nc2c1,2.1,36.8,4.5,0.3,2.0
CCOC(=O)c1[nH]c2c(c1-c1ccccc1)C(=O)CC(c1ccc(OC)c(OC)c1)C2 (centres undefined),5.2,9.2,53.9*,5.2,16.5
CCOc1ccc(N2C(=O)/C(=C\c3ccccc3OC)S(=O)(=O)C2c2cccc([N+](=O)[O-])c2)cc1 (centres undefined),7.8,-2.7,50.0*,0.3,0.1
CCCN(Cc1ccccc1)C(=S)Nc1ccc(SC(F)F)cc1,4.1,70.5*,53.0*,0.4,2.0
COc1ccc(Nc2nc3ccccc3s2)cc1,-0.7,3.8,-4.6,-0.1,0.2
O=C(CN1CCCCC1)Nc1ccccc1,1.2,-18.7,-5.4,0.8,3.0
CCOc1cccc(OCCCNCCCOC)c1,0.7,60.4*,88.4*,0.9,4.2
CC(OC(=O)c1ccc(S(=O)(=O)NCc2ccco2)cc1)C(=O)Nc1ncc(Cl)cc1Cl (centres undefined),7.1,-12.3,-4.1,0.3,0.2
CC1=NOC(=O)/C1=C\c1ccc(-c2ccc(Br)cc2)o1,6.1,75.4*,62.0*,-1.1,-3.4
O=C(OCc1csc(Nc2ccccc2)n1)c1ccc(Cl)cc1,6.9,75.6*,-2.0,0.0,0.1
Cc1ccc(C(C)C)c(OCC(O)CN2CCN(CCO)CC2)c1 (centres undefined),-0.2,-20.2,1.2,0.5,3.2
O=C(CCNC(=O)c1ccccc1Cl)Nc1nc(-c2ccc3ccccc3c2)cs1,6.3,42.6,80.0*,4.8,9.1
COc1ccccc1NC(=O)c1ccc(NC(=O)CSc2n[nH]c(N)n2)cc1,0.9,-8.4,65.0*,-1.8,-12.8
SMILES,RAM inhibit,WT yeast gro inh,L major viab,ABCB1 inh,ABCG2 inh
Cc1ccccc1NC(=O)c1ccc(Cl)c(NC(=O)c2cccnc2)c1,0.0,-8.8,-3.9,0.4,1.9
CCOC(=O)/C(=N\Nc1ccccc1[N+](=O)[O-])c1csc(N)n1,3.8,14.3,51.6*,1.4,8.6
O=C(c1cccs1)N1CCC(N2CCN(c3ccccc3)CC2)CC1,0.7,-11.2,86.0*,0.9,1.2
S=C1NC2(CCCCC2)Cc2ccccc21,0.8,68.6*,-0.1,0.3,2.3
COc1ccc(S(=O)(=O)Nc2cc(C)ccn2)cc1,0.1,-0.5,-3.8,-0.1,-0.3
O=C(CN1CCN(c2ncccn2)CC1)NCc1ccccc1,2.0,-1.8,-0.2,0.6,5.4
COCCN(C)Cc1cn(-c2ccc(F)cc2F)nc1-c1ccccc1C,-0.5,6.6,11.2,0.2,4.7
C=CCn1c(-c2ccc(OC)cc2)csc1=Nc1c(C)n(C)n(-c2ccccc2)c1=O,1.9,5.8,93.1*,1.0,2.4
CC(=O)N1CCC2(CC1)CC(=O)c1cc(OCC(=O)N3CCOCC3)ccc1O2,0.5,7.3,-7.1,-0.1,8.8
O=C(OCC(=O)c1c[nH]c2ccccc12)c1ccc([N+](=O)[O-])s1,1.2,96.7,100.4*,-0.8,5.2
COc1ccc(CN2CCN(C(=O)c3cccs3)CC2)c(OC)c1OC,-0.1,-0.7,94.8*,0.6,6.0
COC(=O)c1ccccc1NC(=O)N1CCN(Cc2ccco2)CC1,1.4,12.2,-4.0,-0.3,2.6
COc1ccc(Nc2nc(N3CCCC3)nc3ccccc23)c(OC)c1,0.7,23.5,100.3*,5.0,8.8
Cc1ccc(Nc2c(-c3cccnc3)nc3ccc(Br)cn23)cc1,3.0,-1.6,15.8,0.0,-0.3
Cc1ccc(O)c(C2=NCCNC(C(F)(F)C(F)F)=C2)c1,-0.5,6.5,-8.3,-0.9,4.3
COc1cc2c(cc1OC)CN(Cc1cc(=O)oc3cc(C)c(Cl)cc13)CC2,1.4,7.3,60.0*,8.6,11.2
c1ccc(C(Cc2nc(-c3cccnc3)no2)c2ccccc2)cc1,2.8,7.8,6.1,0.8,2.7
COc1ccc([N+](=O)[O-])cc1NC(=O)CSc1ccc2ccccc2c1,8.4*,18.4,4.9,-0.1,2.7
CCOC(=O)c1ccc(N2N=C(C)/C(=C/C=C/c3ccco3)C2=O)cc1,3.0,1.8,30.2,-0.4,-1.1
O=C1CN(c2nnnn2-c2ccccc2)CCN1,1.5,-1.5,-3.2,-0.3,1.7
CC(=O)c1ccc(OC(=O)c2ccc(-n3nc(C)cc3C)cc2)cc1,0.9,-3.5,0.1,-1.7,2.7
CN(C)CCCN(C(=O)c1ccco1)c1nc2c(F)cccc2s1,0.2,-4.6,2.2,0.5,0.0
CC(C)(C)n1nnnc1C(c1cccs1)N(Cc1ccccc1)Cc1cccnc1 (centres undefined),2.1,25.4,98.7*,2.4,1.9
COc1cc(NS(=O)(=O)c2ccc(C)cc2)c2ncccc2c1,0.0,2.2,99.2*,0.7,4.9
